Experimental data from different studies.
Compare with care: the assays were run in different laboratories.
Target: Phosphorylase b kinase gamma catalytic chain, skeletal muscle/heart isoform (PHKG1, Homo sapiens, UniProt Q16816)

Compound	test	conditions	remaining binding [%]
O=C(c1ccc(Nc2nccc(-c3cc4ccccc4s3)n2)cc1)N1CCC(N2CCCC2)CC1	binding, competition with immobilised ligand	1 µM	96
Cc1nc(N2CC[C@@H](O)C2)ncc1-c1cc(C(F)(F)F)cc2[nH]ncc12	cell-free assay, competition with immobilised ligand	1 µM	81
CN(c1nccc(-c2cnn3ncccc23)n1)C1CC1	binding	1 µM	100
c1cncc(-c2cccc(Nc3nccc(NC4CCCCC4)n3)c2)c1	binding, competition with immobilised ligand	10 µM	75
O=C(NCCCN1CCOCC1)c1ccc(Nc2ncc(Cl)c(-c3ccc(Cl)s3)n2)cc1	binding, competition with immobilised ligand	1 µM	56
C[C@@H](c1ccc(-n2cnc3c(N)ncnc32)cc1)N1CCc2nn(C)c(Cc3ccccc3)c2C1=O	binding, competition with immobilised ligand	0.1 µM	90
c1cnn2ncc(-c3ccnc(N4CCC45COC5)n3)c2c1	binding	1 µM	85
CC1=C(C#N)C(c2ccc3c(c2)c(NC(=O)c2ccccc2C)nn3C)C(C#N)=C(C)N1	cell-free assay, competition with immobilised ligand	1 µM	91
O=C(NCCCN1CCOCC1)c1ccc(Nc2nccc(-c3cc4ccccc4s3)n2)cc1	binding, competition with immobilised ligand	1 µM	49
O=C(NCC1CCOCC1)c1n[nH]cc1NC(=O)c1c(F)cccc1F	binding, competition with immobilised ligand	1 µM	100
C=CC(=O)N1CCC(C(=O)NCC(=O)N2CCN(c3nc(-c4cnc(N)nc4C(F)F)nc(N4CCOCC4)n3)CC2)CC1	binding, competition with immobilised ligand	1 µM	100
COc1ccc2cc(OCC3(C(=O)O)CN(C(=O)c4ccc(F)cc4)C3)ccc2c1	cell-free assay, competition with immobilised ligand	1 µM	100
COc1cnc(Nc2cccc(S(N)(=O)=O)c2)nc1N1CCN(c2ccccc2)C(=O)C1	binding, competition with immobilised ligand	1 µM	100
CO[C@H]1CC[C@H](CNc2ccc(S(=O)(=O)NC(=O)c3ccc(N4CCN(CC5=C(c6ccc(Cl)cc6)CC(C)(C)CC5)CC4)cc3Oc3cnc4[nH]ccc4c3)cc2[N+](=O)[O-])CC1	cell-free assay, competition with immobilised ligand	1 µM	100
C[C@H]1CCN(c2nccc(-c3cnn4ncccc34)n2)C1	binding	1 µM	100
CCC(=N\O)/C(C)=C/c1ccc(F)cc1	cell-free assay, competition with immobilised ligand	1 µM	100
COc1ccnn2ncc(-c3ccnc(N(C)C)n3)c12	binding	1 µM	100
O=C(N[C@H]1CCCCC/C=C\C2C[C@@]2(C(=O)O)NC(=O)[C@@H]2C[C@@H](Oc3ccncc3)CN2C1=O)OC1CCCC1 (stereo partly shown)	binding, competition with immobilised ligand	1 µM	88
CC1CCCN1c1nccc(-c2cnn3ncccc23)n1 (stereo not shown)	binding	1 µM	100
CNC(=O)[C@@H]1CC[C@@H](n2c(-c3ccc4cnccc4c3)nc3ccc(C(=O)NCc4cccc(C(N)=O)c4)cc32)C1	binding, competition with immobilised ligand	1 µM	100
CN(CCCC(F)(F)F)c1nccc(-c2cnn3ncccc23)n1	binding	1 µM	100
Nc1ncc2c(n1)-c1c([nH]c3ccc(C#CC4CC4)cc13)CCCC2	binding, competition with immobilised ligand	1 µM	93
